ChEMBL document CHEMBL1134922, “Substituted 4-(2,2-diphenylethyl)pyridine-N-oxides as phosphodiesterase-4 inhibitors: SAR study directed toward the improvement of pharmacokinetic parameters” (Bioorg Med Chem Lett, 2002)
Several values for one entry are separate records, joined by “and”; a condition that tells them apart may be missing. Equal entries are not always repeated. Activity calls are given as the source filed them. No cut-off for these calls is given here.

Experiments:
Cavia porcellus [1] = test: Inhibition of the ovalbumin-induced bronchoconstriction in conscious guinea pigs after 0.5 hr pretreatment with 1 mg/kg administered intraperitoneally; format: functional; details: route intraperitoneal
[2] = (§1) Inhibition of ascaris-induced bronchoconstriction in Anaesthetized squirrel monkey after treatment with 3 mg/kg peroral dose; format: functional; details: route oral
[3] = (§2) Inhibition of ascaris-induced bronchoconstriction in Anaesthetized squirrel monkey after treatment with 0.5 mg/kg peroral dose; format: functional; details: route oral
[4] = biological target: 3',5'-cyclic-AMP phosphodiesterase 4A (Homo sapiens, UniProt P27815); test: Inhibition of human Phosphodiesterase 4A isoform using construct representing the common region of spliced variants expressed as GST-fusion proteins in Sf9 cells.
Sequence of 3',5'-cyclic-AMP phosphodiesterase 4A (P27815 whole entry, looked up, stated change not applied, the tested form may be a part, canonical isoform): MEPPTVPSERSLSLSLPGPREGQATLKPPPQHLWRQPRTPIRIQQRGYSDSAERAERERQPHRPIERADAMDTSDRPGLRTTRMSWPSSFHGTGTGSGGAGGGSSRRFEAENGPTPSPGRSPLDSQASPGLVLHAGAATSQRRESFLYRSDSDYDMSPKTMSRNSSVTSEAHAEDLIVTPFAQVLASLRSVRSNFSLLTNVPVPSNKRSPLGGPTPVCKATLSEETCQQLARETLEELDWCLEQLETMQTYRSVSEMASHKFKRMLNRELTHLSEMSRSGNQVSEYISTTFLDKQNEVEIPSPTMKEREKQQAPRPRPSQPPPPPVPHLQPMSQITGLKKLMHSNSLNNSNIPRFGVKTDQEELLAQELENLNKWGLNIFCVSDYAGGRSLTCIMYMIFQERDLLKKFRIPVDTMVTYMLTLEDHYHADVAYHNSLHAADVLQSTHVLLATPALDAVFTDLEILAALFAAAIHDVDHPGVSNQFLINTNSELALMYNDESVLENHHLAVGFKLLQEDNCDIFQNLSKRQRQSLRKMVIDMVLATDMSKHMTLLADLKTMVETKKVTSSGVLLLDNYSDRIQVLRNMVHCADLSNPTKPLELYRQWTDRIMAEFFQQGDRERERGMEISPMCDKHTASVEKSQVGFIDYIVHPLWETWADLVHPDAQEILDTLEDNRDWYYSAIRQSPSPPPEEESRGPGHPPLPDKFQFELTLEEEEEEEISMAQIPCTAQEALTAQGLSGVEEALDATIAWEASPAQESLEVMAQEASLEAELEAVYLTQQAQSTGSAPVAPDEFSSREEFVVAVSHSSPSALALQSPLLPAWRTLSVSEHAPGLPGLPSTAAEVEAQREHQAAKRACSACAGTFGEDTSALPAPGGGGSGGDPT

[5] = Half-life in Squirrel monkey; format: ADME; details: in vivo
Ovis aries [6] = test: Inhibition of ascaris-induced bronchoconstriction in sheep after late treatment with 2 mg/kg intravenous dose
[7] = Cmax in ferrets after 30mg/kg oral dose; format: ADME, organism-based, Mustela putorius furo; design: dose 30 mg/kg, route oral; details: ferret, in vivo
Outline: (§3)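 Ferrets dosed orally at 30 mg/kg; emesis monitored, with plasma Cmax recorded.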

[8] = Half-life in Dog; format: ADME, organism-based, Canis lupus familiaris; details: in vivo
[9] = as §1; format: functional; details: route oral; remark: listed apart in the source
Ovis aries [10] = test: Inhibition of ascaris-induced bronchoconstriction in sheep after early treatment with 2 mg/kg intravenous dose
[11] = Half-life in rat; format: ADME, organism-based; details: in vivo
[12] = as §2; format: functional; details: route oral; remark: listed apart in the source
[13] = (§4) Inhibition of ascaris-induced bronchoconstriction in Anaesthetized squirrel monkey after treatment with 1 mg/kg peroral dose; format: functional; details: route oral
[14] = as §4; format: functional; details: route oral; remark: listed apart in the source
Homo sapiens = species on record: Homo sapiens; test: Inhibition of LPS-induced TNF-alpha formation in human whole blood.; format: functional, organism-based
[15] = Bioavailability upon oral administration of compound; format: ADME, organism-based; details: rat, in vivo
Outline: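 Rat, oral dosing at 3 mg/kg in 60% PEG200; bioavailability determined, with plasma level also sampled at 6 h.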

Mustela putorius furo = test: Emetic effect in ferrets to maximum 30 mg/kg oral dose; format: functional, organism-based; design: dose 30 mg/kg; outline: as §3
Cavia porcellus [16] = test: Inhibition of the ovalbumin-induced bronchoconstriction in conscious guinea pigs after 4 hr pretreatment with 1 mg/kg administered intraperitoneally; format: functional; details: route intraperitoneal
Ovis aries [17] = test: Inhibition of ascaris-induced bronchoconstriction in sheep after early treatment with 2 mg/kg intravenous dose; format: functional
Outline: (§5)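 Sheep, ascaris-induced bronchoconstriction; 2 mg/kg given iv 2 h before challenge; percent inhibition of early and late responses.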

Ovis aries [18] = test: Inhibition of ascaris-induced bronchoconstriction in sheep after late treatment with 2 mg/kg intravenous dose; format: functional; outline: as §5

Which Efficacy (Cavia porcellus [1]) does the source give for `Cc1c[n+]([O-])ccc1CC(c1ccc(C(O)(C(F)(F)F)C(F)(F)F)cc1)c1ccc(OC(F)F)c(OC(F)F)c1` (stereo in doubt) [listing 1 of 2 here] here?
The Efficacy was 82%.

What about the Efficacy [2] of the same compound?
The Efficacy was 100%.

And the Efficacy [3]?
The Efficacy was 38%.

What about the IC50 [4] of the same compound?
Its IC50 is 0.0013 µM and 0.0042 µM.

What about the half-life [5] of the same compound?
Its half-life is 36 h.

What about the Efficacy (Ovis aries [6]) of the same compound?
The Efficacy was 90%.

And the Cmax [7]?
The Cmax was 10 µM.

What about the half-life [8] of the same compound?
The half-life was 19 h.

And the Efficacy [9]?
The Efficacy was 59%.

What about the Efficacy (Ovis aries [10]) of the same compound?
The Efficacy was 62%.

What about the half-life [11] of the same compound?
Its half-life is 10 h.

And the Efficacy [12]?
The Efficacy was 26%.

What about the Efficacy [13] of the same compound?
The Efficacy was 33%.

And the Efficacy [14]?
The Efficacy was 63%.

What about the IC50 (Homo sapiens) of the same compound?
The IC50 was 0.3 µM.

What about the bioavailability [15] of the same compound?
The bioavailability was 60%.

What does the source list for `CCc1c[n+]([O-])ccc1CC(c1ccc(C(O)(C(F)(F)F)C(F)(F)F)cc1)c1ccc(OC(F)F)c(OC(F)F)c1` (stereo unspecified)?
IC50 [4]: 0.027 µM; IC50 (Homo sapiens; Homo sapiens, Blood): 3.9 µM

For `Cc1cc(C(Cc2cc[n+]([O-])cc2)c2ccc(OC(F)F)c(OC(F)F)c2)ccc1C(O)(C(F)(F)F)C(F)(F)F` (stereo unspecified), which IC50 [4] is on record?
Its IC50 is 0.0044 µM.

What about the IC50 (Homo sapiens; Homo sapiens, Blood) of the same compound?
Its IC50 is 1 µM.

Which IC50 [4] does the source give for `Cc1c[n+]([O-])ccc1CC(c1ccc(C(O)(C(F)(F)F)C(F)(F)F)cc1)c1ccc(OC(F)F)c(OC(F)F)c1` (single isomer, unassigned; enantiomer 2) here?
The IC50 was 0.023 µM.

What about the IC50 (Homo sapiens) of the same compound?
Its IC50 is 3.7 µM.

With `CC(=O)c1c[n+]([O-])ccc1CC(c1ccc(C(O)(C(F)(F)F)C(F)(F)F)cc1)c1ccc(OC(F)F)c(OC(F)F)c1` (stereo unspecified) as the compound, how does the IC50 [4] read?
The IC50 was 0.0027 µM.

What about the IC50 (Homo sapiens; Homo sapiens, Blood) of the same compound?
The IC50 was 2.9 µM.

For `CC(c1cc[n+]([O-])cc1)C(c1ccc(C(O)(C(F)(F)F)C(F)(F)F)cc1)c1ccc(OC(F)F)c(OC(F)F)c1` (single isomer, unassigned; diastereomer 1), which IC50 [4] is on record?
Its IC50 is 0.039 µM.

What about the IC50 (Homo sapiens) of the same compound?
Its IC50 is 23 µM.

What does the source list for `Cc1cc(CC(c2ccc(C(O)(C(F)(F)F)C(F)(F)F)cc2)c2ccc(OC(F)F)c(OC(F)F)c2)cc[n+]1[O-]` (stereo unspecified)?
IC50 [4]: 0.018 µM; IC50 (Homo sapiens; Homo sapiens, Blood): 0.3 µM

With `COc1ccc([C@]2(C#N)CC[C@@H](C(=O)O)CC2)cc1OC1CCCC1` [CILOMILAST] as the compound, how does the IC50 (Homo sapiens; Homo sapiens, Blood) read?
Its IC50 is 18 µM.

For `CC(O)c1c[n+]([O-])ccc1CC(c1ccc(C(O)(C(F)(F)F)C(F)(F)F)cc1)c1ccc(OC(F)F)c(OC(F)F)c1` (stereo unspecified), which IC50 [4] is on record?
The IC50 was 0.042 µM.

What about the IC50 (Homo sapiens; Homo sapiens, Blood) of the same compound?
The IC50 was 13 µM.

With `CC(c1cc[n+]([O-])cc1)C(c1ccc(C(O)(C(F)(F)F)C(F)(F)F)cc1)c1ccc(OC(F)F)c(OC(F)F)c1` (single isomer, unassigned; diastereomer 2) as the compound, how does the IC50 [4] read?
The IC50 was 0.039 µM.

What about the IC50 (Homo sapiens) of the same compound?
The IC50 was 7.8 µM.

Which results are given for `COc1ccc([C@H](Cc2ccncc2)c2ccccc2)cc1OC1CCCC1` [CDP840]?
IC50 [4]: 0.0042 µM; IC50 (Homo sapiens; Homo sapiens, Blood): 15 µM

For `Cc1c[n+]([O-])ccc1CC(c1ccc(C(O)(C(F)(F)F)C(F)(F)F)cc1)c1ccc(OC(F)F)c(OC(F)F)c1` (stereo in doubt) [listing 2 of 2 here], which Emesis (Mustela putorius furo) is on record?
The Emesis was “inactive”.

With `[O-][n+]1ccc(CC(c2ccc(C(O)(C(F)(F)F)C(F)(F)F)cc2)c2ccc(OC(F)F)c(OC(F)F)c2)cc1` (stereo unspecified) as the compound, how does the Efficacy (Cavia porcellus [16]) read?
The Efficacy was 58%.

And the Efficacy (Cavia porcellus [1])?
Its Efficacy is 0%.

And the Emesis (Mustela putorius furo)?
The Emesis was “inactive”.

And the IC50 [4]?
Its IC50 is 0.0042 µM.

What about the half-life [5] of the same compound?
Its half-life is over 48 h.

And the Cmax [7]?
Its Cmax is 14 µM.

What about the half-life [8] of the same compound?
Its half-life is over 48 h.

What about the Efficacy (Ovis aries [17]) of the same compound?
The Efficacy was 85%.

And the Efficacy [9]?
Its Efficacy is 96%.

What about the half-life [11] of the same compound?
Its half-life is over 48 h.

And the IC50 (Homo sapiens; Homo sapiens, Blood)?
The IC50 was 0.7 µM.

And the Efficacy (Ovis aries [18])?
Its Efficacy is 95%.

What does the source list for `Cc1cc(C(O)(C(F)(F)F)C(F)(F)F)ccc1C(Cc1cc[n+]([O-])cc1)c1ccc(OC(F)F)c(OC(F)F)c1` (stereo unspecified)?
IC50 [4]: 0.032 µM; IC50 (Homo sapiens; Homo sapiens, Blood): 7.8 µM

What does the source list for `Cc1c[n+]([O-])ccc1CC(c1ccc(C(O)(C(F)(F)F)C(F)(F)F)cc1)c1ccc(OC(F)F)c(OC(F)F)c1` (racemic)?
IC50 [4]: 0.0021 µM; IC50 (Homo sapiens): 0.4 µM

Which IC50 [4] does the source give for `[O-][n+]1ccc(CC(c2ccc(C(O)(C(F)(F)F)C(F)(F)F)cc2)c2ccc(OC(F)F)c(OC(F)F)c2)c(CO)c1` (stereo unspecified) here?
The IC50 was 0.038 µM.

What about the IC50 (Homo sapiens; Homo sapiens, Blood) of the same compound?
The IC50 was 7.9 µM.

What does the source list for `Cc1c[n+]([O-])cc(C)c1CC(c1ccc(C(O)(C(F)(F)F)C(F)(F)F)cc1)c1ccc(OC(F)F)c(OC(F)F)c1` (stereo unspecified)?
IC50 [4]: 0.057 µM; IC50 (Homo sapiens; Homo sapiens, Blood): 5.8 µM
